Active and inactive are the calls of the source.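 How the source made its calls: active means IC50 at or below 1 µM; inactive means the rest.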
Biological target: Protein-arginine deiminase type-4 (Homo sapiens) (UniProt Q9UM07)
Test: PAD4 enzyme inhibition potency, late-stage follow-up, biochemical, BAEE substrate, citrulline absorbance, 0-15 µM range (AID 588423)
Conditions: recombinant PAD4, BAEE citrulline colorimetric absorbance
Summary of the method: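 Compound dosing: seven concentrations, 0–15 µM. Material: recombinant human PAD4 enzyme. Input: 0.2 µM PAD4 enzyme. Reagent: 10 mM BAEE. Signal: citrulline color, absorbance 540 nm. Times: 15 min compound preincubation, 15 min BAEE reaction, 37 °C.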

Sequence of Protein-arginine deiminase type-4 (Homo sapiens) (Q9UM07 whole entry, looked up): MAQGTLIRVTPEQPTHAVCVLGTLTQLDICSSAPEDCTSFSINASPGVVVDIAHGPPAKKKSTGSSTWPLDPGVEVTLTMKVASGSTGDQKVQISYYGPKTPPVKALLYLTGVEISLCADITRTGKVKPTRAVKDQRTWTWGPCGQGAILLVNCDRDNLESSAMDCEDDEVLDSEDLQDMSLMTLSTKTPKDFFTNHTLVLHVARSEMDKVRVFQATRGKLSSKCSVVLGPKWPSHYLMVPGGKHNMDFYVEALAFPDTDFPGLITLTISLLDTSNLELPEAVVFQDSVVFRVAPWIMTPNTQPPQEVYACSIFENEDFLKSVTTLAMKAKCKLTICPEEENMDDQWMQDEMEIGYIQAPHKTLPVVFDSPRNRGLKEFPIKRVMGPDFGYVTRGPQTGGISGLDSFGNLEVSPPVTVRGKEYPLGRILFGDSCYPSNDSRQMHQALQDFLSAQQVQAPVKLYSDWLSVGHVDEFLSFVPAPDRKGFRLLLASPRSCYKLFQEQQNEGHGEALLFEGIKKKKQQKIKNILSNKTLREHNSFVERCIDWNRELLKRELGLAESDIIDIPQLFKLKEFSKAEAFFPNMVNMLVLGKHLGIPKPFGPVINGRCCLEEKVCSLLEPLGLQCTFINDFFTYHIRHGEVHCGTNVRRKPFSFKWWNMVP

IC50: inactive
SMILES: O=C1C(O)=C(O)C(=O)c2ncccc21
